Data on nine compounds can be found in PubChem BioAssay.

A short description of assay [1]: inhibitors of TNFa-induced NFkB p65 translocation, primary screen, imaging, HUVEC, MLSMR starter and 10KST1 sets (AID 438).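 Further: compound added about 3h40 before a 20 min TNFalpha stimulation.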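 On inhibition: signal is the nuclear over cytoplasmic p65 intensity ratio per well.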 The following applies: HUVEC TNFa-induced p65 nuclear translocation; cell count: measured here: nuclei count (cytotoxicity indicator), at 2.08 µM; inhibition: at 2 µM, stronger effect = higher value, 0% TNFa-plus-vehicle, 100% no-TNFa wells.
Assay [2] can be described thus: inhibitors of mutant huntingtin aggregation, primary screen, imaging, exon1htt(103Q)mCFP cells, high-content imaging (AID 483;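 active means visual image review flags a hit and inhibition of aggregation exceeds 20%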;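 further: compound exposure lasted 3 days before fixation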;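 on nuclei count: percent of the per-plate median nuclei count of sample wells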). The conditions noted are these: exon1htt(103Q)mCFP cell line, aggregate imaging, at 2 µM; inhibition of aggregation: stronger effect = higher value; nuclei count: measured here: cell count, toxicity.
The nature of assay [3]: inhibitors of E-selectin induction by TNFa, primary screen, imaging, HUVEC, immunofluorescence, MLSMR starter and 10KST1 sets (AID 487;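 active means visually confirmed hit in the image check and inhibition above 20%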;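 on inhibition: signal is fraction of cell area covered by stained E-selectin grains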;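 on nuclei count: 100% = median nuclei count of all wells on the same plate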). The following applies: HUVEC TNFalpha-induced E-selectin immunofluorescence imaging, at 2 µM; inhibition: stronger effect = higher value; nuclei count: measured here: cell number, toxicity.
The target in assay [4] is Voltage-gated potassium channel subunit beta-2 (Rattus norvegicus) (UniProt P62483). In words: KvBeta enzyme negative modulators, primary screen, biochemical, NADPH fluorescence (AID 622;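 active means fluorescence slope higher than the sample average by over 3 SD, cut at about -0.22 in these data, passing the limit was not always enough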;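 further: slope of raw intensity against log time taken from 70 to 1610 s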). The following applies: recombinant KvBeta, 4-cyanobenzaldehyde reduction, at 10 µM, stronger effect = higher value.
Chain of Voltage-gated potassium channel subunit beta-2 (Rattus norvegicus) (P62483 whole entry, looked up): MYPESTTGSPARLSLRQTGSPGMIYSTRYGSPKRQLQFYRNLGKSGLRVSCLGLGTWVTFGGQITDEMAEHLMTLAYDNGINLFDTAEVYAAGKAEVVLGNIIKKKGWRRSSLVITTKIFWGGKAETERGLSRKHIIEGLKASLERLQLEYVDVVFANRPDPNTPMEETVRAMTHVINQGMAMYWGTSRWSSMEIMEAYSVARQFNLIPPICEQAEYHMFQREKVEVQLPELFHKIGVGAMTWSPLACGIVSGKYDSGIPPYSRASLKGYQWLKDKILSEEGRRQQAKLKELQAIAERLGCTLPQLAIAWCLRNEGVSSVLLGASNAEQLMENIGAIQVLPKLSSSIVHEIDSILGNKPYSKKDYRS
For assay [5] the target is unchanged. In words: KvBeta positive modulators, primary screen, biochemical, NADPH fluorescence (AID 623;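 active means NADPH fluorescence slope more negative than the mean of all samples by about 3 SD, 99.7% confidence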;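 further: fluorescence intensity change per second fitted from 20 to 320 s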). The following applies: Recombinant KvBeta, NADPH fluorescence decrease slope, 10 min; at 10 µM; stronger effect = lower value.
The target in assay [6] is Muscarinic acetylcholine receptor M4 (Homo sapiens) (UniProt P08173). In words: compounds altering M4/GIRK thallium flux, either direction, primary screen, M4 allosteric agonist project, cell-based, HEK293 M4/GIRK, BTC-AM (AID 625;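 active means fluorescence slope after compound addition differing from the mean of all tested samples at 99.7% confidence, mostly higher but some lower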;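 further: thallium influx through GIRK channels coupled to M4 in HEK293 cells with BTC-AM dye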). The following applies: at 10 µM, actives lie on both sides. The essentials:
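System: HEK293 cells with M4 receptor and GIRK channels | Incubation: Cells overnight at 37 °C, BTC-AM loading 1 h, reads 2 min total | Technique: Kinetic BTC-AM fluorescence sampled at 1 Hz, 10 s pre-addition baseline | Measure: Post-addition slope, 15–24 s, of baseline-normalized fluorescence | Control set: Carbachol positive, DMSO negative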

Assay [7] in a line: inhibitors of Sendai virus-induced IRF3 signaling, primary screen, TLR/RLR signaling modifier project, cell-based, Sendai virus stimulus, luciferase, 10K MLSCN set (AID 602276;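 active means inhibition at or above 50% at 10 µM; inactive means inhibition below 50%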;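 further: firefly luciferase from ISG56 promoter only with Renilla not read in this screen; 0% = Sendai virus plus DMSO and 100% = medium plus DMSO without virus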). The following applies: HEK293 RL24 IRF3 luciferase reporter, at 10 µM, stronger effect = higher value. Background: Reporter assays use an easily measured gene product as a stand-in for the process of interest.
Assay [8] is described as follows: inhibitors of poly I:C-induced TLR3 signaling, primary screen, cell-based, poly I:C stimulus, luciferase, 10K MLSCN set (AID 602277;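 active means inhibition of the reporter signal at or above 50%; inactive means inhibition below 50%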). The following applies: HEK293-TLR3 RL24 IRF3 luciferase reporter, at 10 µM, stronger effect = higher value.

Active and inactive are the calls of the source.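 How the source made its calls, unless noted: active means inhibition above 20% together with a positive visual image hit; inconclusive means visual image hit but inhibition not above 20%; inactive means no visual image hit.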

Chain of Muscarinic acetylcholine receptor M4 (Homo sapiens) (P08173 whole entry, looked up): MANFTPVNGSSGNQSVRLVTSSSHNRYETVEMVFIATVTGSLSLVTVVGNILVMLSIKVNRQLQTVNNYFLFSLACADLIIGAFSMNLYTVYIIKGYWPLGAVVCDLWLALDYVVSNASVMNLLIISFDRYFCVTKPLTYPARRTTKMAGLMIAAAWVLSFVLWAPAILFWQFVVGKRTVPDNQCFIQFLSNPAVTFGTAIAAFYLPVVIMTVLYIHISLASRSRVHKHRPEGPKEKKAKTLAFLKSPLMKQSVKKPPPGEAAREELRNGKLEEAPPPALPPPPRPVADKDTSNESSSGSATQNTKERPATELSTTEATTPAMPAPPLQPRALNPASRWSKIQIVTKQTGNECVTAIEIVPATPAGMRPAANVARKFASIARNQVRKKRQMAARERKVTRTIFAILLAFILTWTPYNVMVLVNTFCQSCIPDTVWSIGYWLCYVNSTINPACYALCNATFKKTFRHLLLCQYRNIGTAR

One may read the inhibition as the drop in the measured response relative to a control, in per cent. As to `CN(C)CC(=O)N1c2ccccc2CCc2ccc(NC(=O)c3ccc(N)cc3)cc21`, the cell count in assay [1] was 555. The inhibition in assay [1] was -15.6% (inactive); in assay [3], -115% (inactive); in assay [7], 11.3% (inactive); in assay [8], 26.6% (inactive). Moreover, the inhibition of aggregation in assay [2] was 3.6% (inactive). In addition, the nuclei count in assay [2] amounted to 95.1%; in assay [3] it was 108%. For the same compound, the fluorescence slope in assay [4] is -0.571 (inactive); in assay [6], 0.00297 (inactive). Further, the NADPH fluorescence slope in assay [5] was -5.5e-05 (inactive).
As to `CC(C)=CC(=O)Nc1ccc(Br)cc1`, in assay [1], the cell count worked out at 670. In addition, the inhibition in assay [1] was -11.9% (inactive); in assay [3], 5.2% (inactive); in assay [7], -88% (inactive); in assay [8] it was -158% (inactive). Further, the inhibition of aggregation in assay [2] is -6.6% (inactive). Besides, the nuclei count in assay [2] is 73.9%; in assay [3], 91.1%. For the same compound, the fluorescence slope in assay [4] was -0.582 (inactive); in assay [6], 0.00668 (inactive). The NADPH fluorescence slope in assay [5] was -1.3e-05 (inactive).
Take `CCOC(=O)c1sc(N2C(=O)C(O)=C(C(=O)c3ccco3)C2c2ccccc2)nc1C` (centres undefined): the cell count in assay [1] amounted to 425. Further, the inhibition is 2.8% (inactive) in assay [1], -43.5% (inactive) in assay [3], 6.84% (inactive) in assay [7] and -6.96% (inactive) in assay [8]. Also, the inhibition of aggregation in assay [2] is 9.3% (inactive). In addition, the nuclei count was found to be 102% in assay [2] and 97.4% in assay [3]. For the same compound, the fluorescence slope is -0.37 (inactive) in assay [4] and 0.00663 (inactive) in assay [6]. For the same compound, in assay [5], the NADPH fluorescence slope is -5.7e-05 (inactive).
Take `CC(C)(C)OC(=O)N1CCC(C(=O)N[C@H](Cc2ccccc2)C(=O)O)CC1`: the cell count in assay [1] was found to be 523. Also, the inhibition is -7.8% (inactive) in assay [1], -11.8% (inactive) in assay [3], 15.3% (inactive) in assay [7] and 18.1% (inactive) in assay [8]. The inhibition of aggregation in assay [2] was 19.6% (inactive). In addition, the nuclei count in assay [2] stood at 85.5%; in assay [3], 89.3%. In addition, the fluorescence slope in assay [4] is -0.323 (inactive); in assay [6] it was 0.00514 (inactive). In addition, the NADPH fluorescence slope in assay [5] was -5.3e-05 (inactive).
As to `CC(C)c1ccc(NC(=O)C2CC(=O)N(C(C)C)C2)cc1` (centres undefined), in assay [1], the cell count stood at 232. Further, the inhibition is -2.3% (inactive) in assay [1], -44.3% (inactive) in assay [3], 12.8% (inactive) in assay [7] and -37.1% (inactive) in assay [8]. Besides, in assay [2], the inhibition of aggregation was 21% (inactive). The nuclei count in assay [2] was 81.7%; in assay [3], 108%. For the same compound, the fluorescence slope in assay [4] was -0.558 (inactive); in assay [6], 0.0102 (inactive). Besides, the NADPH fluorescence slope in assay [5] is -6.2e-05 (inactive).
On to `COc1cccc(NC(=O)CN2CCN(c3ccccc3F)CC2)c1`, for which, in assay [1], the cell count was 275. In addition, the inhibition in assay [1] is -7.3% (inactive); in assay [3], 11.9% (inactive); in assay [7] it was 17.2% (inactive); in assay [8], 10.2% (inactive). Besides, the inhibition of aggregation in assay [2] is 19.4% (inactive). The nuclei count was found to be 90.1% in assay [2] and 86.8% in assay [3]. In addition, the fluorescence slope in assay [4] was -0.526 (inactive); in assay [6], 0.00586 (inactive). In addition, the NADPH fluorescence slope in assay [5] is 0.000174 (inactive).
`C=C(C)c1cccc(C(C)(C)NC(=O)Nc2ncccn2)c1`: the cell count in assay [1] was 472. Also, the inhibition is -4.3% (inactive) in assay [1], -0.4% (inactive) in assay [3], -42.4% (inactive) in assay [7] and 98.6% (active) in assay [8]. For the same compound, the inhibition of aggregation in assay [2] is 1.6% (inactive). Further, the results for the nuclei count in assay [2] and in assay [3] were 106% and 99.6%, respectively. In addition, the fluorescence slope was -0.601 (inactive) in assay [4] and 0.00622 (inactive) in assay [6]. Besides, in assay [5], the NADPH fluorescence slope is -1.1e-05 (inactive).
For the compound `c1ccc2c3nnc4n(c-3nc2c1)CCCS4`, in assay [1], the cell count turned out to be 472. Further, the inhibition in assay [1] was 4.1% (inactive); in assay [3], 17.9% (inactive); in assay [7], -12.6% (inactive); in assay [8], -19.6% (inactive). For the same compound, in assay [2], the inhibition of aggregation is 0.4% (inactive). Further, the nuclei count in assay [2] worked out at 101%; in assay [3], 112%. Further, the results for the fluorescence slope in assay [4] and in assay [6] were -0.444 (inactive) and 0.00387 (inactive), respectively. Also, the NADPH fluorescence slope in assay [5] is -2.5e-05 (inactive).
Take `c1ccc2[nH]c(CSc3nnc(-c4ccncc4)o3)nc2c1`: the cell count in assay [1] amounted to 388. Further, the inhibition in assay [1] was -5% (inactive); in assay [3], -20.9% (inactive); in assay [7] it was 7.74% (inactive); in assay [8], 13.2% (inactive). The inhibition of aggregation in assay [2] was 5.8% (inactive). Besides, the nuclei count is 83% in assay [2] and 90.8% in assay [3]. In addition, the fluorescence slope in assay [4] was -0.497 (inactive); in assay [6], 0.00421 (inactive). Moreover, the NADPH fluorescence slope in assay [5] was 1e-06 (inactive).
